Results from ChEMBL document CHEMBL1914446, “Pharmacophore identification, virtual screening and biological evaluation of prenylated flavonoids derivatives as PKB/Akt1 inhibitors” (Eur J Med Chem, 2011).
Calls of active or inactive are those of the source. The rule behind the calls is not given here.

What was measured:
[1] = molecular target: T1, RAC-alpha serine/threonine-protein kinase (Homo sapiens, UniProt P31749); test: Inhibition of GST-tagged PKB/Akt1 incubated for 5 mins before eNOS substrate and ATP addition measured after 30 mins by kinase assay
T1 sequence (P31749 whole entry): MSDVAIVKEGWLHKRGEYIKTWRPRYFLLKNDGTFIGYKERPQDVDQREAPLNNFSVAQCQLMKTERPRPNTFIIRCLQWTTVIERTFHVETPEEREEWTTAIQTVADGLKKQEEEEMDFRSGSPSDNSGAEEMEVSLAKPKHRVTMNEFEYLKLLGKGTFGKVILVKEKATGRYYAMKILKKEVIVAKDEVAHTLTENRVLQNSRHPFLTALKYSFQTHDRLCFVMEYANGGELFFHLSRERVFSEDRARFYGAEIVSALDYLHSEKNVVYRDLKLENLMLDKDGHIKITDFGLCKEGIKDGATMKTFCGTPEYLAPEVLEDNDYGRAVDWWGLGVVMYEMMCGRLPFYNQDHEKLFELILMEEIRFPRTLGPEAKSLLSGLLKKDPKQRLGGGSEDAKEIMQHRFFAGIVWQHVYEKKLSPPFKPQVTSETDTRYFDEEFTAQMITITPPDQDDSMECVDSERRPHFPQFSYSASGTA

[2] = molecular target: T1, RAC-alpha serine/threonine-protein kinase; test: Inhibition of GST-tagged PKB/Akt1 incubated for 5 mins before eNOS substrate and ATP addition at > 50 uM measured after 30 mins by kinase assay
How it was run: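 HTScan PKB/Akt1 kit: active recombinant GST-Akt1 (4 ng) in kinase buffer (Tris-HCl pH 7.5, MgCl2, β-glycerophosphate, Na3VO4, DTT) preincubated with compound or DMSO vehicle 5 min at room temperature. ATP/substrate cocktail with eNOS substrate added. Reaction stopped with 50 mM EDTA (pH 8.0); activity read per kit instructions. H-89 as positive control.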

[3] = tested on: OVCAR-8; test: Induction of apoptosis in human OVCAR8 cells assessed as apoptotic cells at 20 uM after 72 hrs by Annexin V-FITC/propidium iodide staining-based FACS analysis; assay type: functional
How it was run: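 OVCAR-8 cells (5 × 10^4 cells/ml) cultured in flasks and treated with vehicle or compound. After treatment, cells harvested and washed twice in ice-cold PBS, then stained with Annexin V-FITC/propidium iodide and analysed by flow cytometry.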

[4] = tested on: HL-60; test: Antiproliferative activity against human HL60 after 72 hrs by MTT assay; assay type: functional, cell-based; details: HL-60, 72 h
How it was run: (§1)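 MTT read-out: cells seeded at 4000 per well, attached overnight, exposed to compound over 1.0–100.0 µM for 72 h. MTT solution (5.0 mg/ml) added for a further 4 h at 37 °C, formazan dissolved in DMSO, absorbance at 570 nm. Triplicate wells in three independent experiments; IC50 from dose–effect analysis.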

[5] = tested on: PC-3; test: Antiproliferative activity against human PC3 after 72 hrs by MTT assay; assay type: functional, cell-based; details: PC-3, 72 h; how it was run: as §1
[6] = tested on: OVCAR-8; test: Decrease in GSK3-beta protein level in human OVCAR8 cells at 20 uM by Western blot analysis; assay type: functional, cell-based
How it was run: (§2)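 OVCAR-8 cells treated, harvested, washed in ice-cold PBS and lysed in immunoprecipitation buffer with NaF, β-glycerophosphate, detergents and PMSF. Debris pelleted at 13,000 rpm for 30 min at 4 °C; protein measured by Bradford. Immunoblots probed for phospho-Akt Ser-473, phospho- and total GSK3, with GAPDH.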

[7] = tested on: OVCAR-8; test: Down regulation of PKB/Akt phosphorylation at Ser-473 in human OVCAR8 cells at 20 uM by Western blot analysis; assay type: functional, cell-based; how it was run: as §2
[8] = tested on: OVCAR-8; test: Inhibition of PKB/Akt in human OVCAR8 cells assessed as decrease of GSK3-beta phosphorylation at 20 uM after Western blot analysis; assay type: cell-based; how it was run: as §2
[9] = tested on: OVCAR-8; test: Antiproliferative activity against human OVCAR8 after 72 hrs by MTT assay; assay type: functional, cell-based; details: OVCAR-8, 72 h; how it was run: as §1

Q: How did the IC50 ([1]; read-out: IC50) turn out when CC(C)=CCc1cc(C(=O)/C=C/c2cccc(O)c2)c(O)cc1O was run?
A: 85.9 µM

Q: Which results are given for CC(=O)Nc1cccc(-n2nnc(SCC(=O)NCc3cccs3)n2)c1?
A: IC50 ([1]; read-out: IC50): > 50 µM; inhibition [2]: 19.6%

Q: With CC(C)=CCc1c(O)cc2oc(-c3ccc(O)c(O)c3)cc(=O)c2c1O as the compound, how does the Activity [3] read?
A: 40.19%

Q: What about the IC50 ([1]; read-out: IC50) of the same compound?
A: 5.4 µM

Q: And the IC50 [4]?
A: 2.5 µM

Q: What about the IC50 [5] of the same compound?
A: 14.6 µM

Q: And the Activity [6]?
A: inactive

Q: What about the Activity [7] of the same compound?
A: Active

Q: What about the inhibition [8] of the same compound?
A: Active

Q: What about the IC50 [9] of the same compound?
A: 23.8 µM

Q: With CC(C)=CCc1cc2c(=O)cc(-c3ccc(O)cc3O)oc2cc1O as the compound, how does the IC50 [1] read?
A: Not Active

Q: With O=c1cc(CSc2nnc(O)n2C2Cc3ccccc3C2)c2ccc(O)cc2o1 as the compound, how does the IC50 [1] read?
A: Not Active

Q: With CC(C)=CCc1c(O)cc(O)c2c(=O)cc(-c3ccc(O)c(O)c3)oc12 as the compound, how does the Activity [3] read?
A: 49.11%

Q: And the IC50 ([1]; read-out: IC50)?
A: 3.9 µM

Q: And the IC50 [4]?
A: 3.31 µM

Q: And the IC50 [5]?
A: 18.6 µM

Q: And the Activity [6]?
A: inactive

Q: And the Activity [7]?
A: Active

Q: What about the inhibition [8] of the same compound?
A: Active

Q: And the IC50 [9]?
A: 16.6 µM

Q: Which IC50 [1] does the source give for Cc1ccc(S(=O)(=O)OC[C@H]2O[C@@H](n3cnc4c(=O)[nH]c(NC(=O)C(C)C)nc43)C[C@H]2O)cc1 here?
A: Not Active

Q: How did the IC50 ([1]; read-out: IC50) turn out when CC(C)=CCc1c(O)cc(O)c(C(=O)/C=C/c2ccc(O)cc2)c1O [DEMETHYLXANTHOHUMOL] was run?
A: 144 µM

Q: CC(C)=CCc1c(O)cc2oc(-c3ccc(O)cc3O)cc(=O)c2c1O was tested. Which IC50 ([1]; read-out: IC50) did it give?
A: 54.5 µM
